Compounds with a hit are over-represented: about 2.5% of the library has one in this group of screens.
CHO parental Ca = counter-screen: ATP calcium response change in parental CHO cells; parental CHO-K1, ATP-induced calcium, Fluo-8 fluorescence; inhibition, % at 5.6 µM; hit rate 0.63% among 330,000;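 active = inhibition above that plate's mean sample inhibition plus 3 SD, cut at about 26% in these data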;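 also: 0% = ATP-challenged DMSO wells and 100% = DMSO wells without ATP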
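Assay system – parental CHO cells · Reagent – ATP stimulus · Detection – intracellular calcium via Fluo-8 no-wash fluorescent dye · Evaluation – percent inhibition of ATP-evoked calcium rise, normalized to controls · Controls – ATP wells versus no-ATP DMSO wells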
OX1R antag-1 = OX1R (human) antagonism; hit rate 1.8% among 330,000; inhibition, % at 6.6 µM; O43613; OX1R-expressing cells, FRET antagonist read-out; AID 485270; in the data active = inhibition mostly above about 38%, no sharp cut-off; inactive = mostly below about 40%;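 also: 0% = agonist challenge alone and 100% = reference antagonist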
Target sequence (O43613 whole entry, looked up): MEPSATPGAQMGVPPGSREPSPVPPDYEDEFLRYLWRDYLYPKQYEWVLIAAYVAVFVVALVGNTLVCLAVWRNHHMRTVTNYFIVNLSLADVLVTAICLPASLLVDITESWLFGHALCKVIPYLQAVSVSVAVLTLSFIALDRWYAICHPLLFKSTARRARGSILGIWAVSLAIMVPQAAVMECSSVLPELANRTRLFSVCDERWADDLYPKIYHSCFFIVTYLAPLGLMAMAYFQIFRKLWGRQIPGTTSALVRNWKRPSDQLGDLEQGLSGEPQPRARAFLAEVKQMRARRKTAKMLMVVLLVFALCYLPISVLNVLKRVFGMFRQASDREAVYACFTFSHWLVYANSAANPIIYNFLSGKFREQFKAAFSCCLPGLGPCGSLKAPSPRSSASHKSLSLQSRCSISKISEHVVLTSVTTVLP
TRPN1 ag = zebrafish TRPN1 (NompC) channel agonism | activation, % at 3 µM | hit rate 0.18% among 220,000 | HEK293 zebrafish TRPN1-YFP, Fluo-8 calcium fluorescence; 100% = response to 87 µM carbachol | AID 1424;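 active = activation above its plate's cutoff, the mean activation of test wells on that plate plus 3 SD, cut at about 19% in these data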;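 also: 0% = DMSO alone and 100% = 87 µM carbachol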
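Material: zebrafish TRPN1-YFP in HEK293 cells. Doses: one dose of 3 µM, 0.3% DMSO. Incubation: dye 1 h 37 °C plus 30 min RT. Measured by: intracellular calcium fluorescence with Fluo-8.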
TRPML3 agonist = agonists of human TRPML3 channel; HEK293 TRPML3-YFP, Fluo-8 calcium fluorescence; 100% = the carbachol control signal; activation, % at 3 µM; hit rate 0.29% among 220,000;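 active = activation above its plate's cutoff, the mean activation of the plate's test wells plus 3 SD, cut at about 12% in these data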;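 also: 0% = DMSO only wells and 100% = carbachol wells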
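Test system: HEK293 cells stably carrying human TRPML3-YFP; Doses: single dose, 3 µM final nominal compound, 0.3% DMSO final; Schedule: dye loading 1 h 37 °C then 30 min ambient, 125 s read; Technique: Fluo-8 calcium fluorescence; Benchmarks: high control carbachol 87 µM, low control DMSO.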
OX1R antag-2 = human HCRTR1 antagonism. O43613. CHO/OX1R cells, Fluo-8 calcium fluorescence, orexin A. inhibition, % at 5 µM. hit rate 0.43% among 330,000. AID 434989;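 active = inhibition above its plate's threshold, mean inhibition of all tested compounds on the plate plus 3 SD, cut at about 37% in these data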;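 also: 0% = orexin A challenge wells and 100% = SB-334867-A antagonist wells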
OX1R Fluo8 conf = OX1R (human) antagonism, confirmed; shares compounds with OX1R antag-2; CHO/OX1R cells, orexin A calcium Fluo-8 fluorescence; inhibition, % at 5 µM; hit rate 38% among 1,100; in the data active = inhibition above about 29%;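 also: 0% = agonist challenge alone and 100% = reference antagonist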
CHO Ca counter = counter-screen for OX1R antagonists: effect in parental CHO cells | shares compounds with OX1R antag-2 | parental CHO-K1, ATP-induced calcium, Fluo-8 fluorescence | inhibition, % at 5.6 µM | hit rate 9.3% among 1,100 | AID 492965;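 active = inhibition above a per-plate limit, the mean inhibition of that plate's test compounds plus 3 SD, cut at about 25% in these data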;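 also: 0% = ATP challenge with DMSO and 100% = DMSO without ATP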
OX1R HTRF confirm = confirmation of human orexin 1 receptor antagonists, HTRF format. shares compounds with OX1R antag-1. OX1R-expressing cells, HTRF antagonist assay. inhibition, % at 6.6 µM. hit rate 49% among 1,800; in the data active = inhibition above about 55%;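 also: CHO cells expressing OX1R stimulated with orexin A at about EC80; 0% = agonist challenge alone and 100% = reference antagonist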
CHO-K1 HTRF cnt = counter-screen for OX1R antagonists: effect in parental CHO-K1 cells. hit rate 48% among 1,800. HTRF counterscreen. shares compounds with OX1R antag-1. inhibition, % at 6.6 µM; in the data active = inhibition above about 17%;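 also: 0% = agonist challenge with vehicle and 100% = vehicle alone without agonist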
Active calls of the source: *; nt = not tested or not shown.

SMILES | CHO parental Ca | OX1R antag-1 | TRPN1 ag | TRPML3 agonist | OX1R antag-2 | OX1R Fluo8 conf | CHO Ca counter | OX1R HTRF confirm | CHO-K1 HTRF cnt
Cc1csc(-c2coc3cc(O)cc(C)c3c2=O)n1 | -4 | 94* | 0 | 0 | 60* | 25 | 4 | 91* | 7
CC(C)C(NC(=S)NCc1ccccc1)C(=O)O (stereo not given) | -8 | 16 | 0 | 0 | 31 | -2 | 11 | nt | nt
Cn1nc(C(=O)N2CCN(c3ccc(F)cc3)CC2)c2c1-c1ccccc1S(=O)(=O)C2 | -13 | 54 | nt | nt | -25 | nt | nt | nt | nt
COc1ccccc1NS(=O)(=O)c1ccc2oc(SC(C)C(=O)N3CCNC3=O)nc2c1 (stereo not given) | -10 | 32* | nt | nt | 36 | 31* | -1 | 62* | -10
CCCc1nnc(NC(=O)Cn2c(=O)oc3cc(Br)ccc32)s1 | 6 | -2 | 0 | 2 | 40 | 28 | 11 | nt | nt
CCCCCCCCn1c(=O)c(C(=O)OC)c(N)c2ccccc21 | -4 | 26 | 0 | 1 | 25 | 19 | 35* | nt | nt
CCCNC(=O)NC(=O)c1cnccc1C(F)(F)F | -18 | -1 | -1 | 2 | -1 | nt | nt | nt | nt
CCOC(=O)C1=C(COC(=O)c2cc(Br)c(Br)s2)NC(=O)NC1C (stereo not given) | -23 | 49* | nt | nt | 32 | 19 | -8 | 31 | 7
COc1ccccc1C(=O)Nc1ccc2nc3n(c(=O)c2c1)CCCC3 | -1 | 95* | nt | nt | 36 | 31* | -4 | 97* | 11
COc1cccc(OCc2cc(/C=N/Nc3ccc(C(=O)O)cc3)ccc2OC)c1 | 5 | 13 | -1 | 0 | 2 | nt | nt | nt | nt
CC(OC(=O)c1cccc(Cl)c1)C(=O)NC1CCCCC1C (stereo not given) | -19 | 10 | nt | nt | -18 | nt | nt | nt | nt
Cc1ccc(/C=C2/Sc3ccccc3N(CC(=O)NCC3CCCO3)C2=O)cc1 (stereo not given) | -16 | 77* | nt | nt | 55* | 59* | -3 | 88* | 7
COC(=O)c1cccc(NC(=S)NCc2ccc(Cl)cc2)c1 | 11 | 9 | 15 | 9 | 31 | 27 | 5 | nt | nt
CN(C)Cc1c(C(=O)N/N=C/c2cccc(OCc3ccccc3)c2)nnn1-c1nonc1N | -9 | 10 | nt | nt | -12 | nt | nt | nt | nt
O=C(OCc1cc(=O)n2c(n1)sc1ccccc12)c1cccc(O)c1 | 14 | 97* | 1 | 1 | 34 | 52* | -9 | 86* | 6
COc1ccc(NC(=O)COc2ccccc2Cc2ccccc2)cc1S(N)(=O)=O | 13 | 26 | nt | nt | 27 | 19 | 15 | nt | nt
Cc1ccc(C(=O)Nc2ccc(Br)c(C(F)(F)F)c2)cc1 | -3 | 51* | 4 | 1 | 29 | 6 | 4 | 34 | 12
O=C(COC(=O)c1cc(-c2cccc(Br)c2)nc2ccccc12)NCC1CCCO1 (stereo not given) | -18 | 86* | 0 | 1 | 44* | 40* | -5 | 68* | 12
CCSc1nnc(NC(=O)C2CCN(C(=O)c3ccc(F)cc3)CC2)s1 | -17 | 13 | nt | nt | 6 | nt | nt | nt | nt
Cc1cc(N/N=C/c2ccc(O)c(C)c2O)nc(-c2ccccc2O)n1 | 18 | 63* | 2 | 1 | 51* | 39* | 4 | 47 | 17*
CN(C)CCCN(C(=O)c1ccc(Br)s1)c1nc2cc3c(cc2s1)OCCO3 | -15 | 17 | nt | nt | 6 | nt | nt | nt | nt
O=c1cc(-c2ccsc2)oc2ccc(-c3ccc4cc[nH]c4c3)cc12 | 4 | 63* | nt | nt | 72* | 37* | -10 | 75* | -7
C=CCn1c(SCc2ccc(C(=O)Nc3nccs3)cc2)nnc1-c1ccc(C)c(Cl)c1 | 3 | 79* | -1 | -1 | 70* | 69* | 18 | 82* | 1
Cc1ccc(NC(=O)CN2CCCC2c2cccs2)cc1S(=O)(=O)N1CCCCC1 (stereo not given) | -6 | 30* | nt | nt | 43* | 12 | 1 | 48 | 1

Assay outcomes from PubChem BioAssay.
